Bioassay records from PubChem BioAssay.
SENP7 inh – inhibitors of human SENP7 protease; Q9BQF6; 330,000 tested, 1.5% active; recombinant SENP7, Z-RLRGG-aminoluciferin luminescence, 40 min; inhibition, % at 5 µM;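 active = inhibition above about 50% at the single test dose, limit read from the data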;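 also: plate controls were DMSO with enzyme for no effect and no enzyme buffer wells for full effect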
SENP8 block-1 – blocks the human protease SENP8 | purified SENP8, Z-RLRGG-aminoluciferin cleavage, luminescence | inhibition, % at 10 µM | 330,000 tested, 1.2% active | AID 2540; in the data active = inhibition above about 50%
Target sequence (Q96LD8 whole entry, looked up): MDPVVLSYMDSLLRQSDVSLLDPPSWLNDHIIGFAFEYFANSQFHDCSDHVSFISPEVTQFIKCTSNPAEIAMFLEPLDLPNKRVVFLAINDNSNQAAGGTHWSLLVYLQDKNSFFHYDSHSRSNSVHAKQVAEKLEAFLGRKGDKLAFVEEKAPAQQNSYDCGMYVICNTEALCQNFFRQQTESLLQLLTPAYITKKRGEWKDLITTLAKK
SENP6 inh – blocks the human protease SENP6. Recombinant SENP6 catalytic domain, aminoluciferin luminescence. inhibition, % at 10 µM. 330,000 tested, 1.8% active. AID 2599;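 active = inhibition above about 50% at the single tested dose, limit read from the data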;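 also: plate controls were DMSO wells with enzyme for no effect and DMSO wells lacking enzyme for full effect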
SENP1 FRET inh – inhibitors of human SENP1 SUMO protease catalytic domain; recombinant SENP1 catalytic domain, CyPet-SUMO1-YPet FRET cleavage; Q9P0U3; 360,000 tested, 0.21% active; inhibition, % at 10 µM;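 active = inhibition at least 30% at 10 µM, raw YFP signal under a set limit, fluorescence ratio 0.5 to 1.5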;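 also: 0% = enzyme with DMSO and 100% = no enzyme wells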
Target sequence (Q9P0U3 419-644 limits assumed): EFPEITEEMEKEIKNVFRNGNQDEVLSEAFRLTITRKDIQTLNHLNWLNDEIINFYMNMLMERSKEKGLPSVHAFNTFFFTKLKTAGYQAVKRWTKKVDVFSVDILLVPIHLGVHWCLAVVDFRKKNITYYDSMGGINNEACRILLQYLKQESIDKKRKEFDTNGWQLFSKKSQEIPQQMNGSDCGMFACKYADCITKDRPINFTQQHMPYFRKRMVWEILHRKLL
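Assay system: hSENP1 catalytic domain, recombinant. Amount: SENP1 enzyme, 20 pM final. Schedule: 50 min reaction, RT, dark. Technique: FRET, CFP and YFP emission. Control set: no-enzyme wells low, DMSO-plus-enzyme wells high control.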
SENP8 block-2 – blocks human SENP8 cleavage of Nedd8 substrate | recombinant SENP8, Nedd8 substrate fluorescence | inhibition, % at 20 µM | 360,000 tested, 0.64% active | Q96LD8; in the data active = inhibition mostly above about 40%, no sharp cut-off; inactive = mostly below about 27%
SENP8 conf – human SENP8 inhibition, confirmed. shares compounds with SENP7 inh. Recombinant SENP8, Z-RLRGG-aminoluciferin luminescence, 60 min. inhibition, % at 12.5 µM. 6,200 tested, 40% active;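 active = mean inhibition across replicates above about 50%, limit read from the data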
SENP6 conf – human SENP6 inhibition, confirmed | shares compounds with SENP7 inh | recombinant SENP6, Z-RLRGG-aminoluciferin luminescence | inhibition, % at 12.5 µM | 6,200 tested, 58% active | AID 488915
SENP7 confirm – confirmation of human SENP7 protease inhibitors; inhibition, % at 12.5 µM; 6,200 tested, 69% active; recombinant SENP7, Z-RLRGG-aminoluciferin luminescence, 40 min; shares compounds with SENP7 inh; AID 488917
Casp3 SENP sel – selectivity test for SENP inhibitors: human caspase-3 inhibition | shares compounds with SENP7 inh | purified caspase-3, Z-DEVD-aminoluciferin luminescence, 60 min | inhibition, % at 12.5 µM | 6,200 tested, 60% active | AID 488918;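 active = mean inhibition above about 50%, limit read from the data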;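 also: plate controls were enzyme with DMSO for no effect and wells without caspase-3 for full effect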
SENP luc ctr – interferes with luciferase luminescence in SENP counter-screen; shares compounds with SENP7 inh; inhibition, % at 12.5 µM; 6,200 tested, 39% active; Pre-incubated SENP8/Z-RLRGG-aminoluciferin, luciferase luminescence interference;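 active = mean inhibition above about 50% when retested at one dose, limit read from the data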;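 also: plate controls were DMSO wells with completed reaction for no effect and substrate without enzyme for full effect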
* marks the source's active call; other numbers are inactive results. The list is not random: actives were taken first. Their share in the collection is about 2.5%.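 The calls were made as follows, unless noted: active = mean inhibition above about 50% in the one-dose retest (limit read from the data); inactive = the rest.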

Cc1cccc(OCCCC(=O)Nc2ccc(S(=O)(=O)Nc3onc(C)c3C)cc2)c1 was read as SENP7 inh -7, SENP8 block-1 7, SENP6 inh -1, SENP1 FRET inh 2 and SENP8 block-2 -14.
O=C(Nc1nnc(Cc2ccccc2F)s1)Nc1ccccc1F was read as SENP7 inh 85*, SENP8 block-1 -4, SENP6 inh 15, SENP1 FRET inh 0, SENP8 block-2 0, SENP8 conf 10, SENP6 conf 11, SENP7 confirm 5, Casp3 SENP sel 0 and SENP luc ctr 0.
`CCOc1ccc(C(=O)Nc2ccccc2C(=O)O)cc1` gave SENP7 inh 16, SENP8 block-1 31, SENP6 inh 61*, SENP1 FRET inh 2, SENP8 block-2 8, SENP8 conf 77*, SENP6 conf 72*, SENP7 confirm 94*, Casp3 SENP sel 85* and SENP luc ctr 78*.
For Cc1cc(/C=N/NC(=O)c2ccoc2C)cc(C)c1O the results were SENP1 FRET inh 5 and SENP8 block-2 -42.
`Nc1nccc(/C=C/c2ccc(Cl)cc2)n1` gave SENP7 inh 75*, SENP8 block-1 75*, SENP6 inh 80*, SENP1 FRET inh 2, SENP8 block-2 -443, SENP8 conf 74*, SENP6 conf 85*, SENP7 confirm 94*, Casp3 SENP sel 79* and SENP luc ctr 45.
O=C(C[n+]1ccn(CCCNP2(=O)C=C(c3ccccc3)OC(c3ccccc3)=C2)c1)c1cccs1 was read as SENP7 inh -16, SENP8 block-1 -1, SENP6 inh -10, SENP1 FRET inh 1 and SENP8 block-2 19.
`CC(C)CSc1nc2c(=O)[nH][nH]c(=O)c2n1Cc1ccccc1` gave SENP7 inh -8, SENP8 block-1 -9, SENP6 inh -14, SENP1 FRET inh 1 and SENP8 block-2 13.
Screening Cc1ccc(S(=O)(=O)N2C[C@H]3C(=O)C[C@@H](c4ccccc4)N(S(=O)(=O)c4ccc(C)cc4)[C@H]3C[C@H]2c2ccccc2Cl)cc1 returned SENP1 FRET inh 3 and SENP8 block-2 15.
For O=C(CSc1ccc(Cl)cc1)Nc1ccccc1Oc1ccccc1 the results were SENP7 inh 6, SENP8 block-1 8, SENP6 inh 7, SENP1 FRET inh -1 and SENP8 block-2 23.
For CSc1ccc(CN2C(=O)NC3(CCCCCCC3)C2=O)cc1 the results were SENP7 inh 2, SENP8 block-1 9, SENP6 inh -4, SENP1 FRET inh 0 and SENP8 block-2 15.
`CC(=O)Nc1ccc(-c2nc3cc(Cl)ccc3o2)cc1` gave SENP7 inh 59*, SENP8 block-1 44, SENP6 inh 57*, SENP1 FRET inh 1, SENP8 block-2 -426, SENP8 conf 25, SENP6 conf 24, SENP7 confirm 53*, Casp3 SENP sel 37 and SENP luc ctr 31.
`CC(C)Cc1cc(C(=O)Nc2cccnc2)no1` gave SENP7 inh 52*, SENP8 block-1 31, SENP6 inh 48, SENP1 FRET inh 4, SENP8 block-2 6, SENP8 conf 45, SENP6 conf 43, SENP7 confirm 76*, Casp3 SENP sel 79* and SENP luc ctr 55*.
`Cc1cccc(-c2nc3cc([N+](=O)[O-])ccc3o2)c1` gave SENP7 inh 82*, SENP8 block-1 26, SENP6 inh 21, SENP1 FRET inh 3, SENP8 block-2 16, SENP8 conf 15, SENP6 conf 32, SENP7 confirm 72*, Casp3 SENP sel 75* and SENP luc ctr 34.
